Results gathered from unrelated publications.
Lines come from different studies, so protocols differ.
Target: Testis-specific serine/threonine-protein kinase 1 (TSSK1B, Homo sapiens, UniProt Q9BXA7)
One construct used (Q9BXA7 1-367): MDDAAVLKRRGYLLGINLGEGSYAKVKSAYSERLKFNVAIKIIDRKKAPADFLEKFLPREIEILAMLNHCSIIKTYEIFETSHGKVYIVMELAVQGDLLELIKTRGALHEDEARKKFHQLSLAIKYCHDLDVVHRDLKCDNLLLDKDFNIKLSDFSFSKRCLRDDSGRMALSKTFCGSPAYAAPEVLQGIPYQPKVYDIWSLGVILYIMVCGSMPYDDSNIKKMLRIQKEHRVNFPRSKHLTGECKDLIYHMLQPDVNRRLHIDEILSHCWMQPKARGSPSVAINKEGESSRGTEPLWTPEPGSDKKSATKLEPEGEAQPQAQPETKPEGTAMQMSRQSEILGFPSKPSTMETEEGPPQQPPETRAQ

Compound | assay | conditions | quantity | value
CCCOc1ccc(OC)c(F)c1C(=O)c1ccc(C(=O)N[C@@H]2CNC[C@H]2NC(=O)c2ccc3[nH]ncc3c2)cc1 | enzyme activity, inhibitor | 10 µM | remaining activity | 70%
COc1cc(Cl)c(C(=O)N[C@@H](CN[C@H]2CC[C@@H](N)CC2)Cc2ccc(C#N)cc2)cc1-c1ccc(CN[C@H](C)c2ccc(C)cc2)o1 | enzyme activity, inhibitor | 1 µM | remaining activity | 101%
Cc1cnc(NC2CCOCC2)nc1-n1cnc(C(=O)NC(CN)c2cc(F)cc(Cl)c2)c1 (stereo not drawn) | enzyme activity, inhibitor, radiometric | 1 µM | remaining activity | 55%
FC(F)(F)c1ccc2c(c1)nc(-c1cccnc1)n2C1CC1 | cell-free assay, competition with immobilised ligand | 1 µM | remaining binding | 100%
CCCS(=O)(=O)Nc1ccc(F)c(C(=O)c2c[nH]c3ncc(-c4ccc(Cl)cc4)cc23)c1F | enzyme activity, inhibitor | 1 µM | inhibition | < 10%
Cc1c(NC(=O)c2cc(C(N)=O)nc3cc(F)ccc23)c(C(F)(F)F)nn1Cc1ccc(C(C)(C)C)cc1 | cell-free assay, competition with immobilised ligand | 1 µM | remaining binding | 100%
COc1cc2ncnc(Nc3ccc(Oc4ccccc4)cc3C)c2cc1OC | enzyme activity, inhibitor | 1 µM | inhibition | 2%
O=C(Nc1cnn(-c2csc(C(=O)NC3COC3)c2)c1)Nc1c(F)cccc1Cl | enzyme activity, inhibitor | 5 µM | remaining activity | 107%
COc1ccc2c(O[C@@H]3C[C@H]4C(=O)N[C@]5(C(=O)O)CC5/C=C\CCCCC[C@H](NC(=O)OC5CCCC5)C(=O)N4C3)cc(-c3csc(NC(=O)C(C)C)n3)nc2c1C (stereo partly drawn) | cell-free assay, competition with immobilised ligand | 1 µM | remaining binding | 70%
CCOc1cc(-c2nncn2C)ccc1Nc1ncc2cc(C)nc(NCC(C)(C)C)c2n1 | enzyme activity, inhibitor, FRET | 1 µM | inhibition | < 15%
CNc1cccc2cc(C(=O)Nc3ccc(C(=O)O)cc3)c(=O)[nH]c12 | enzyme activity, inhibitor | 10 µM | inhibition | 2.1%
C[C@H](c1cccc(C#N)c1)n1cc(Cl)cc(C(N)=O)c1=N | cell-free assay, competition with immobilised ligand | 1 µM | remaining binding | 96%
CCN(CC)CCNC(=O)c1c(C)[nH]c(/C=C2\C(=O)Nc3ccc(F)cc32)c1C | enzyme activity, inhibitor | 10 µM | inhibition | 20%
CS(=O)(=O)N1CCCC(NC(=O)[C@H](CCC2CCCCC2)NC(=O)c2ccc(CNC(=O)c3cnc4ccccn34)cc2)C1 (stereo partly drawn) | cell-free assay, competition with immobilised ligand | 0.1 µM | remaining binding | 94%
COc1cc(/C=C/C(=O)CC(=O)/C=C/c2ccc(O)c(OC)c2)ccc1O | enzyme activity, inhibitor | 1 µM | activity vs control | 106%
CCN(CC)c1ccc(C2=NNC(=O)CC2C)cc1[N+](=O)[O-] (stereo not drawn) | enzyme activity, inhibitor | 10 µM | remaining activity | 96%
CN(C)C1CCN(CC#Cc2nn(C3CCCC3)c3nc(NCc4ccccc4)ncc23)C1 (stereo not drawn) | enzyme activity, inhibitor, FRET | 10 µM | inhibition | -8%
O=C1Nc2ccc(Cl)cc2C1=Cc1cc(Cl)c(O)c(Cl)c1 | cell-free assay | 0.5 µM | remaining signal | 88.2%
CC(C)(C)c1nc(-c2cccc(NS(=O)(=O)c3c(F)cccc3F)c2F)c(-c2ccnc(N)n2)s1 | enzyme activity, inhibitor, radiometric | 1 µM | remaining activity | 84%
Cc1ccc(Nc2nccc(N(C)c3ccc4c(C)n(C)nc4c3)n2)cc1S(N)(=O)=O | enzyme activity, inhibitor | 10 µM | inhibition | 1%
CCOCCn1cc(C(=O)Nc2ccc(-n3nc(-c4cccnc4)cc3C(F)(F)F)cn2)ccc1=O | cell-free assay, competition with immobilised ligand | 1 µM | remaining binding | 100%
CNC(=O)c1cc(Oc2ccc(NC(=O)Nc3ccc(Cl)c(C(F)(F)F)c3)cc2)ccn1 | enzyme activity, inhibitor | 0.3 µM | inhibition | -6%
N#Cc1ccc(Nc2ccc3[nH]c(=O)[nH]c3c2)c(Cl)c1 | cell-free assay, competition with immobilised ligand | 1 µM | remaining binding | 56%
Cc1ccc(NC(=O)c2ccc(CN3CCN(C)CC3)cc2)cc1Nc1nc(-c2cccnc2)cs1 | cell-free assay | 0.5 µM | remaining signal | 100%
